Compound activity deposited in PubChem by several laboratories.
ERb SRC1 inh: ER-beta (human) coactivator binding inhibition; AID 633; 86,000 compounds, 1.3% hits; inhibition, % at 25.6 µM; TR-FRET ER-beta LBD / SRC1-Cy5 peptide binding; receptor agonist-loaded with 1 µM estradiol;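 active = compounds whose percent inhibition of the receptor-coactivator binding signal exceeds about 50% in the single-dose screen, limit read from the data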;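 also: 0% = receptor plus peptide wells without compound and 100% = peptide-only wells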
H69AR growth 86K: blocks growth of human H69AR lung tumor cells; AID 598; 85,000 compounds, 6% hits; viability, % at 10 µM; H69AR lung tumor viability, ATP luminescence, 72 h; active compounds read low;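 active = viability at or below 40%; inactive = viability above 40%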;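 also: multidrug resistant small cell line overexpressing MRP-1 efflux transporter; 100% = mean luminescence of untreated control wells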
Lung fibro prol: blocks proliferation of human lung fibroblasts; LL 47 human lung fibroblast viability, ATP luminescence; active compounds read low; 85,000 compounds, 1.1% hits; viability, % at 10 µM;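 active = viability at or below 50% in the single dose screen; inactive = viability above 50%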;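 also: compound exposure lasted 72 h before the ATP readout; 100% = median luminescence of untreated cell-only wells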
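Times – overnight cell rest, 72 h compound treatment at 37 °C · Test system – human lung fibroblast line LL 47, low passage · Amount – 1,150 cells in each well · Controls – cell-only wells, no compound · Doses – 0.1% DMSO in all compound wells · Measured by – CellTiter-Glo luminescence · Buffer or medium – IMEM plus 15% FBS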
ERa coact pot: ER-alpha (human) coactivator binding potentiation | TR-FRET ERalpha-LBD/SRC-Cy5 coactivator binding, 2 h; 100 = basal binding, no effect | P03372 | coactivator binding (% of control), % at 25.6 µM | 86,000 compounds, 1.3% hits; in the data active = activity above about 200%;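 also: binding measured in presence of low estradiol as agonist stimulus; 0% = peptide alone without receptor and 100% = receptor with peptide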
ERa SRC1 inh: ER-alpha (human) coactivator binding inhibition; TR-FRET ER-alpha LBD / SRC-1 peptide, estradiol-bound; inhibition, % at 25.6 µM; 86,000 compounds, 1.7% hits; in the data active = inhibition above about 50%;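 also: 0% = receptor plus peptide control and 100% = peptide only without receptor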
HUVEC inhibit: blocks proliferation of human endothelial cells | AID 648 | viability, % at 10 µM (by protocol) | HUVEC proliferation, CellTiter-Glo luminescence, 72 h; active compounds read low | 86,000 compounds, 1.1% hits;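 active = viability at or below 30%; inactive = viability above 30%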;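 also: 100% = median luminescence of DMSO-only cell control wells on each plate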
Numbers without * were called inactive; . = no result shown; [ ] = remark or other dose. Compounds with a hit are over-represented: about 9.2% of the library has one in this group of screens.

SMILES	ERb SRC1 inh	H69AR growth 86K	Lung fibro prol	ERa coact pot	ERa SRC1 inh	HUVEC inhibit
CCOc1ccc2nc(NC(=O)C3CCN(S(=O)(=O)c4cnc[nH]4)CC3)sc2c1	-6.2	58.2	88.2	77.3	-4.6	87.7
O=c1c2ccccc2nc(SCc2nc3ccccc3s2)n1Cc1ccco1	2.4	32.7*	59.5	162.5	2.9	41.8
COc1ccc(OC)c(NC(=O)Cc2coc3cc(C)cc(C)c23)c1	-18.2	82.6	108.7	107.2	-3.5	100.6
C/C=C/COC(=O)c1[nH]c2c(c1C)C(=O)CC(c1ccc(N(C)C)cc1)C2 (configuration not stated)	3.2	29.2*	110.2	92.6	-1.8	79.4
O=C(CN1CCN(Cc2ccccc2)CC1)N1CCCc2c1c(=O)oc1ccc(O)cc21	-10.2	7.6*	81.5	82.1	15.8	30.9
N#Cc1c(-c2ccco2)cc(-c2cccnc2)nc1N	37.3	46.8	94.8	72.8	47.7	89.4
COc1ccc(C(=O)c2c(C(F)(F)F)oc3c2C(=O)c2ccccc2C3=O)cc1	68.0*	81.5	2.3*	113.5	0.5	3.2*
CCOC(=O)c1nnn(-c2nonc2-n2cccc2)c1CN1CCC(C)CC1	3.7	85.5	92.2	98.0	-1.5	109.4
CN(c1ccccc1)C(c1ccc(F)cc1)c1nnnn1C1CCCC1 (configuration not stated)	2.6	78.1	97.9	100.0	3.4	106.7
Cc1csc(NC(=O)c2c(O)c3c(n(CC(C)C)c2=O)CCCC3)n1	-1.4	32.6*	91.2	95.7	-9.3	118.6
COc1ccc(-c2cn3cc(C)ccc3n2)cc1OC	3.0	38.9*	98.2	93.4	-0.6	87.1
N#CC1=C(N)N(c2ccc(Oc3ccccc3)cc2)C(=O)C1	4.2	85.2	94.1	108.0	0.4	88.5
CC(=O)n1c(Cl)c(NC(=O)CCl)c2ccccc21	-0.8	1.5*	64.3	79.4	-6.1	92.5
CC1SCCN1S(=O)(=O)c1ccc2ccccc2c1 (configuration not stated)	-4.7	102.6	101.4	107.9	-6.1	95.5
CC(=O)Cc1nsc(NC(=O)c2ccc(-c3cccc(C(F)(F)F)c3)o2)n1	0.0	21.4*	99.7	107.5	-0.8	66.1
COc1ccc(-c2nc(CN3CCC(C(=O)NC(C)C)CC3)c(C)o2)cc1OC	0.4	82.0	98.4	131.2	2.2	91.4
COc1cc2c(cc1NC(=O)C1CCCO1)oc1ccccc12 (configuration not stated)	7.0	35.0*	82.7	136.8	0.0	70.7
Cc1cccc(N(C)c2cc(C)nc3nc(C)nn23)c1	11.0	23.2*	95.1	101.7	1.8	101.7
O=C(Nc1cccnc1)C1CCCN(S(=O)(=O)c2cccc3nsnc23)C1 (configuration not stated)	5.3	89.4	101.4	114.5	3.7	109.9
CCC(C)C(NC(=O)C1CCC(C)CC1)C(=O)NCc1ccccn1 (configuration not stated)	-2.0	.	.	113.3	5.0	.
CC1CCCCN1CC(=O)Nc1sc2c(c1C#N)CCC2 (configuration not stated)	52.7*	101.5	92.8	72.6	45.6	106.0
Cc1ccc(NC(=O)CSc2nnc(-c3ccccc3Br)o2)cc1C	4.9	77.0	87.5	96.5	2.7	97.6
COc1cc(C(=O)Nc2nnc(-c3sccc3C)s2)cc(OC)c1OC	31.0	58.9	100.8	475.5*	31.5	59.9
COC(=O)Cc1c[nH]c2cccc(OCC(O)CN(Cc3ccc([N+](=O)[O-])cc3)C(C)(C)C)c12 (configuration not stated)	-0.8	39.7*	96.8	83.8	-13.0	83.5
Cc1ccc(S(=O)(=O)Nc2cc(C(=O)NCCN3CCCC3)ccc2N2CCCCC2)cc1	-2.9	77.9	89.5	107.2	-1.7	27.5*
CCC(=O)/C=C1/Sc2ccc(OC)cc2N1CC	99.4*[fluorescence artefact?]	74.8	94.5	113.0	-3.1	86.7
Cc1onc(-c2ccccc2)c1C(=O)Nc1ccccc1N1CCOCC1	-4.0	31.4*	91.9	88.8	-2.7	83.7
